Results taken from ChEMBL document CHEMBL5712072, “Epigenetic targeting of Hedgehog pathway transcriptional output through BET bromodomain inhibition” (Nat Med, 2014).
Active and inactive are the calls of the source. No cut-off for these calls is given here.

Legend:
[1] = tested on: MEF; assay: Downregulation of Gli transcription in Sufu-/- MEF cells by immunoblot analysis; format: functional, cell-based; settings: Mus musculus
Summary of the method: (§1)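 Sufu−/− MEFs exposed to DMSO or 1 uM of JQ1, GDC-0449, LDE225 or SANT-1; RIPA lysis 30min on ice, cleared 13000rpm 15min 4°C; SDS-PAGE immunoblot with anti-GLI1, β-tubulin as loading control.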

[2] = tested on: MEF; assay: Downregulation of Gli1 protein expression in Sufu-/- MEF cells by immunoblot analysis; format: functional, cell-based; settings: Mus musculus; summary of the method: as §1
[3] = molecular target: Zinc finger protein GLI2 (Homo sapiens) (UniProt P10070); assay: Inhibition of human GLI2 expressed in Hh-Light2 cells assessed as reduction in Gli1 mRNA expression level by qRT-PCR analysis; format: cell-based
Summary of the method: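 Hh-Light2 cells transiently transfected (Turbofect) with full-length murine HA-Gli2-FL or N-terminally truncated human Myc-GLI2-DN; drugs (1 uM JQ1, GDC-0449, LDE225 or SANT-1) added 24hr post-transfection; Gli1 mRNA by SYBR Green qRT-PCR; mean of triplicates ± SD.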

[4] = molecular target: Bromodomain-containing protein 4 (Mus musculus) (UniProt Q9ESU6); assay: Inhibition of BRD4 in mouse Hh-Light2 cells assessed as Gli1 mRNA level by qRT-PCR analysis
[5] = molecular target: Bromodomain-containing protein 4 (Mus musculus) (UniProt Q9ESU6); assay: Inhibition of BRD4 in mouse Hh-Light2 cells assessed as inhibition in Gli1 protein level by immunoblot analysis
[6] = tested on: Medulloblastoma cell; assay: Antiproliferative activity against in […] medulloblastoma cells expressing SmoWT-MB cells from mouse assessed as cell proliferation by EdU analysis; format: functional, cell-based
Summary of the method: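 SmoWT-MB cells given 0.1uM GDC-0449 or LDE225 (or JQ1 1 uM); 10uM EdU added for final 6-8hrs; EdU+ cells detected by Click-iT flow cytometry or imaging, DAPI counterstain; proliferation index = EdU+/DAPI+ cells; group means ± SD.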

[7] = tested on: Medulloblastoma cell; assay: Antitumor activity in […] medulloblastoma cells expressing SmoD477G mutant […] in NSG mouse assessed as reduction in tumor growth at 100 mg/kg/day, po; format: functional, organism-based
[8] = tested on: Medulloblastoma cell; assay: Antitumor activity in […] medulloblastoma expressing wildtype SMO […] in NSG mouse assessed as reduction in tumor growth at 100 mg/kg/day, po; format: functional, organism-based
Summary of the method: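 Flank allografts: 2x10e6 SmoWT-MB cells per flank (both flanks) in 4-6 week NSG mice; randomized after engraftment to vehicle, GDC-0449 100 mg/kg PO qd or JQ1 50 mg/kg IP qd, dosed until euthanasia required; caliper tumor measurement; group means ± S.E.M.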

[9] = tested on: Medulloblastoma cell; assay: Induction of apoptosis in human wildtype SMO expressing medulloblastoma cells assessed as viable cells by annexin-V/PI staining based flow cytometric analysis (reference value: 74.9%); format: functional
[10] = tested on: Medulloblastoma cell; assay: Induction of apoptosis in human wildtype SMO expressing medulloblastoma cells assessed as early apoptotic cells by annexin-V/PI staining based flow cytometric analysis (reference value: 0.59%); format: functional
[11] = tested on: Medulloblastoma cell; assay: Induction of apoptosis in mouse wildtype SMO expressing medulloblastoma cells assessed as necrotic cells by annexin-V/PI staining based flow cytometric analysis (reference value: 22%)
[12] = tested on: Medulloblastoma cell; assay: Induction of apoptosis in mouse wildtype SMO expressing medulloblastoma cells assessed as late apoptotic cells by annexin-V/PI staining based flow cytometric analysis (reference value: 2.5%)

Sequence of Zinc finger protein GLI2 (Homo sapiens) (P10070 whole entry, the tested form may be a part): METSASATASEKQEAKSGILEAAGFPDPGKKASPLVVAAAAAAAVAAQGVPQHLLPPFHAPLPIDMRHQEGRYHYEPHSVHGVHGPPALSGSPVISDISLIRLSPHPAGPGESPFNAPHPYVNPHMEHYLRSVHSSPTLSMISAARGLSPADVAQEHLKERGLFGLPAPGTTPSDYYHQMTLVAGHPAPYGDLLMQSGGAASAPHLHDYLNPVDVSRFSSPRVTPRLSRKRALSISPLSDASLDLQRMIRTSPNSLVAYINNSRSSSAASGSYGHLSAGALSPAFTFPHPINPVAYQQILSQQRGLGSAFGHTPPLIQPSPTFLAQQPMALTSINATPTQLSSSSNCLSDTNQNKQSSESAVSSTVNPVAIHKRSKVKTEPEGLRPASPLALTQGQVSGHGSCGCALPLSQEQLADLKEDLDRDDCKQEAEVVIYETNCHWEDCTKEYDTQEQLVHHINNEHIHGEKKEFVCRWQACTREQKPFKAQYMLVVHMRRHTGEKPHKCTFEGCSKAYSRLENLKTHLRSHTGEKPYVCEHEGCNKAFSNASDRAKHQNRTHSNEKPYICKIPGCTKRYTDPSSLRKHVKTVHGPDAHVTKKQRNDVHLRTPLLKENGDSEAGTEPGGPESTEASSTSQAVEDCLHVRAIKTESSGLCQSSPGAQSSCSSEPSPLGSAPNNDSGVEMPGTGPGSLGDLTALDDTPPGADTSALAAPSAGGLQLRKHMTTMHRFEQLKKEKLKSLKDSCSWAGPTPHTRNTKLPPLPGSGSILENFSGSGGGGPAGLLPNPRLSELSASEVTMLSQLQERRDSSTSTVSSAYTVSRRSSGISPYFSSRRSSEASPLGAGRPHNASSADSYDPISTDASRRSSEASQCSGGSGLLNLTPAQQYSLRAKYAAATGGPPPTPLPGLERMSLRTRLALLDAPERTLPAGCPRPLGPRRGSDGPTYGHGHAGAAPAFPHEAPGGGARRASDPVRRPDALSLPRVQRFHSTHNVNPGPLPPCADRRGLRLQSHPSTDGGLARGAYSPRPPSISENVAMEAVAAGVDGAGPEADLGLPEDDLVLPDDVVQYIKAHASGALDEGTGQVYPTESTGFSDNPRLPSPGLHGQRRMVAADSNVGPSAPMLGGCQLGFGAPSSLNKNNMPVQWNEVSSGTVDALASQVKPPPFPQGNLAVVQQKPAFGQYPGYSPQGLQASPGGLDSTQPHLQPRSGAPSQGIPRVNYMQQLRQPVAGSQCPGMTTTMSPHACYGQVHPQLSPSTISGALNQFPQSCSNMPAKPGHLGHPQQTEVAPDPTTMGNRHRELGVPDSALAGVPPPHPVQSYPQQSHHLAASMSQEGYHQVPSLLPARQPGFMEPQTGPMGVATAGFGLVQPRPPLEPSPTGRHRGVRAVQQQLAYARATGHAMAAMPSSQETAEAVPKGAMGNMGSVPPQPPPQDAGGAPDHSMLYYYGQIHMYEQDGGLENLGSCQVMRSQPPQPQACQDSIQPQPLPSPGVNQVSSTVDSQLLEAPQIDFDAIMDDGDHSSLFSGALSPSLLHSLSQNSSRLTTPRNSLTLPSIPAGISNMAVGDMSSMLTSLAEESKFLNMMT

SMILES | Activity [1] | Activity [2] | inhibition [3] | inhibition [4] | inhibition [5] | Activity [6] | Activity [7] | Activity [8] | Activity [9] | Activity [10] | Activity [11] | Activity [12]
Cc1nn(-c2ccccc2)c(C)c1/C=N/N1CCN(Cc2ccccc2)CC1 | inactive | inactive | inactive | Active | Active |  |  |  |  |  |  | 
CS(=O)(=O)c1ccc(C(=O)Nc2ccc(Cl)c(-c3ccccn3)c2)c(Cl)c1 [VISMODEGIB] | inactive | inactive | inactive | Active | Active | Active | inactive | Active | 40.8% | 1.01% | 51.2% | 6.98%
Cc1c(C(=O)Nc2ccc(N3C[C@@H](C)O[C@@H](C)C3)nc2)cccc1-c1ccc(OC(F)(F)F)cc1 [SONIDEGIB] | inactive | inactive | inactive | Active | Active | Active |  |  | 33% | 1.09% | 58.8% | 7.15%
